# Measurements from ChEMBL document CHEMBL3526009, “Breast cancer resistance protein (ABCG2) determines distribution of genistein phase II metabolites: reevaluation of the roles of ABCG2 in the disposition of genistein” (Drug Metab Dispos, 2012).
# What was measured:
# [1] = Biliary excretion in BCRP-/- mouse treated with genistein measured after 2.5 hrs post intestinal perfusion by UPLC-MS/MS analysis; format: ADME, Bile; conditions: in vivo, other
# Outline: (§1)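 Gallbladder bile taken after 2.5 h of simultaneous small intestine/colon perfusion with 10 μM genistein (HBSS pH 7.4, 0.191 ml/min) in FVB or Bcrp1(−/−) mice (n = 4). Bile diluted 20-fold in HBSS, daidzein internal standard in acetonitrile added, dried and reconstituted. Genistein and conjugates quantified by UPLC-MS/MS.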
# Blood = experiment: Stability in Wistar rat blood at 3 uM up to 4 hrs by UPLC-MS/MS analysis; format: ADME, tissue-based
# Outline: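 Genistein glucuronide mixture (G-7-G plus G-4′-G, 3 μM) with 3.8 μM genistein incubated in fresh rat whole blood, 37°C shaking water bath. Sampled at 0, 60, 120 and 240 min. Reaction stopped with acetonitrile containing daidzein internal standard. Genistein and conjugates quantified by UPLC-MS/MS using multiple reaction monitoring. n = 3.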
# [2] = Stability in potassium phosphate buffer at pH 7.4 up to 4 hrs; format: physicochemical; conditions: pH 7.4, 4 h
# Outline: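 Negative control run under the blood-incubation conditions but in 50 mM potassium phosphate buffer, pH 7.4, instead of blood. Genistein glucuronides (G-7-G plus G-4′-G, with aglycone) or sulfates (G-7-S plus G-4′-S, with aglycone) held at 37°C in a shaking water bath up to 4 h. Sampled at 0, 60, 120 and 240 min and read by UPLC-MS/MS.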
# [3] = Biliary excretion in wild-type FVB mouse treated with genistein measured after 2.5 hrs post intestinal perfusion by UPLC-MS/MS analysis; format: ADME, Bile; conditions: in vivo, other; outline: as §1
structure (smiles),measurement,setting,value
O=C(O)[C@H]1O[C@@H](Oc2ccc(-c3coc4cc(O)cc(O)c4c3=O)cc2)[C@H](O)[C@@H](O)[C@@H]1O,Drug excretion,[1],metabolite_detected
same,Stability,Blood,Stable
same,Stability,[2],Stable
same,Drug excretion,[3],metabolite_detected
